Laboratory results reported in ChEMBL document CHEMBL1131007, “5-Fluoro-2-methyl-N-[4-(5H-pyrrolo[2,1-c]-[1, 4]benzodiazepin-10(11H)-ylcarbonyl)-3-chlorophenyl]benzamide (VPA-985): an orally active arginine vasopressin antagonist with selectivity for V2 receptors” (J Med Chem, 1998).

Columns and labels:
Vasopressin V2 receptor [1] = molecular target: Vasopressin V2 receptor (Homo sapiens, UniProt P30518); assay: Displacement of [3H]AVP from human V2 receptor expressed in murine fibroblast cell line (LV2) membranes; assay type: cell-based
Vasopressin V2 receptor (Homo sapiens, UniProt P30518), sequence (P30518 whole entry): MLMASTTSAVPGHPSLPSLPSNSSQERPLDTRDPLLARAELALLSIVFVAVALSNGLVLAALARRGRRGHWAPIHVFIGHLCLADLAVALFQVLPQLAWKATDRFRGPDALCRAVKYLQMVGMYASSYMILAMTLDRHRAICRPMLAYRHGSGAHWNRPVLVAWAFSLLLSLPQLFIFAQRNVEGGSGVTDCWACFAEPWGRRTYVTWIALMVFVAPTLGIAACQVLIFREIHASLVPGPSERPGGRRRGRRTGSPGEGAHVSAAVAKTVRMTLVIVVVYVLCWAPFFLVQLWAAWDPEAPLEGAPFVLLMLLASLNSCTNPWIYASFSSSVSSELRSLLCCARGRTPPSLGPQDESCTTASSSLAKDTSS
Outline: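 Membranes from murine fibroblast line LV2 expressing human V2 receptors; displacement of specific 3H-AVP binding. IC50 given as group mean ± SEM where two or three separate determinations were made.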

Homo sapiens = species: Homo sapiens; assay: Relative affinity for human vasopressin receptors V1a and V2
Outline: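 Ratio from IC50 values: V1a by displacement of 3H-AVP or 3H-[d(CH2)5 1Tyr(Me)2,Arg8]-AVP from human platelet membranes; V2 by displacement of 3H-AVP from membranes of murine fibroblast LV2 cells expressing human V2 receptors.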

Rattus norvegicus [2] = assay: Urinary osmolality from urine collected from rat at 10 mg/kg
Vasopressin V1a receptor [3] = molecular target: Vasopressin V1a receptor (Homo sapiens, UniProt P37288); assay: Displacement of [3H]AVP from vasopressin receptor (V1a) from human platelet membranes.
Vasopressin V1a receptor (Homo sapiens, UniProt P37288), sequence (P37288 whole entry): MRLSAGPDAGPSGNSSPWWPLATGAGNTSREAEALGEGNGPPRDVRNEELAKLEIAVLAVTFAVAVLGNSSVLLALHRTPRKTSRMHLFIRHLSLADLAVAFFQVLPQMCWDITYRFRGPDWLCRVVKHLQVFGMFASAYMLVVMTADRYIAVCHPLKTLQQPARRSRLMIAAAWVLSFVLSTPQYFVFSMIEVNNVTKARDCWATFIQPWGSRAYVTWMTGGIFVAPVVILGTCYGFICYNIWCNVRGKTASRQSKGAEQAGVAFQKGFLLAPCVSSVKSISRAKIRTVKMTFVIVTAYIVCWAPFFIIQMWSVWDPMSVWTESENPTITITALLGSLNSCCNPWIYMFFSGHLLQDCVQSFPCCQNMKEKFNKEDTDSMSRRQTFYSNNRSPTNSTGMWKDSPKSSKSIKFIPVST
Outline: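 Membranes from human platelets; displacement of specific binding of 3H-AVP or 3H-[d(CH2)5 1Tyr(Me)2,Arg8]-AVP at V1a sites. IC50 given as group mean ± SEM where two or three separate determinations were made.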

Rattus norvegicus [4] = assay: Urinary osmolality from urine collected from rat at 1 mg/kg; assay type: functional
Outline: (§1)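 Conscious rats with free access to water before and during the test, given compound in 20% DMSO in aqueous 2.5% preboiled starch (compound first dissolved in DMSO). Urine volume over 4 h and urinary osmolality (mOsm/kg) measured.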

Rattus norvegicus [5] = assay: Urinary osmolality from urine collected from rat at 1 mg/kg in second experiment; assay type: functional
Outline: (§2)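 Conscious rats with water access before but not during the test. Given AVP 0.4 μg/kg ip in peanut oil, then deionized water 30 mL/kg by gavage 20 min later, then vehicle or compound 20 min after that. Vehicle was 20% DMSO in 2.5% preboiled starch. Urine volume over 4 h and osmolality measured.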

Rattus norvegicus [6] = assay: Urinary osmolality from urine collected from rat at 10 mg/kg; assay type: functional; outline: as §1
Rattus norvegicus [7] = assay: Urinary osmolality from urine collected from rat at 10 mg/kg in second experiment; assay type: functional; outline: as §2
Rattus norvegicus [8] = assay: Urinary osmolality from urine collected from rat at 3 mg/kg; assay type: functional; outline: as §1
Rattus norvegicus [9] = assay: Urinary osmolality from urine collected from rat at 3 mg/kg in second experiment; assay type: functional; outline: as §2
Rattus norvegicus [10] = assay: Urine volume collected after 1 mg/kg of drug administration into 6 rats; assay type: functional; outline: as §1
Rattus norvegicus [11] = assay: Urine volume collected after 1 mg/kg of drug administration into 8 rats. (Conscious rats free access to water before but not during the experiment).; assay type: functional; outline: as §2
Rattus norvegicus [12] = assay: Urine volume collected after 3 mg/kg of drug administration into 10 rat; assay type: functional; outline: as §2
Rattus norvegicus [13] = assay: Urine volume collected after 3 mg/kg of drug administration into 15 rats; assay type: functional; outline: as §1
Rattus norvegicus [14] = assay: Urine volume collected after 10 mg/kg of drug administration into 13 rats. (Conscious rats free access to water before and after during the experiment); assay type: functional; outline: as §1
Rattus norvegicus [15] = assay: Urine volume collected after 10 mg/kg of drug administration into 6 rats.; assay type: functional; outline: as §2
Vasopressin V1a receptor [16] = molecular target: Vasopressin V1a receptor (Rattus norvegicus, UniProt P30560); assay: Displacement of (Phe-3,4,5-H) Vasopressin from V1a receptor from rat liver membranes.; assay type: cell membranes, Membrane
Vasopressin V1a receptor (Rattus norvegicus, UniProt P30560), sequence (P30560 whole entry): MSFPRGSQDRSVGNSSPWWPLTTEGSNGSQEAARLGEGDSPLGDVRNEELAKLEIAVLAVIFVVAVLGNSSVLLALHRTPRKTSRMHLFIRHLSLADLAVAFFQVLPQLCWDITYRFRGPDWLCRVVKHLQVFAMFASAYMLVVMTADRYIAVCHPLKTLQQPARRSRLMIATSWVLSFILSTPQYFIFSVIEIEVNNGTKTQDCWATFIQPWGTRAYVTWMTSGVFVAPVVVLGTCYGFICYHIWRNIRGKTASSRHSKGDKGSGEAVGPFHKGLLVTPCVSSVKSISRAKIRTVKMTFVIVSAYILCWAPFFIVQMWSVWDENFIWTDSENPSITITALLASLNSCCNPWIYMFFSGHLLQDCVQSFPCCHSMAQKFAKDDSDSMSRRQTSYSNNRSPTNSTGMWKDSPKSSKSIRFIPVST

[17] = molecular target: Vasopressin receptor (Rattus norvegicus) (UniProt P48974+P30560+Q00788); assay: Relative affinity for rat vasopressin receptors V1a and V2; assay type: protein assay
Vasopressin V2 receptor [18] = molecular target: Vasopressin V2 receptor (Rattus norvegicus, UniProt Q00788); assay: Displacement of [3H]AVP from vasopressin V2 receptor of rat kidney medulla.
Vasopressin V2 receptor (Rattus norvegicus, UniProt Q00788), sequence (Q00788 whole entry): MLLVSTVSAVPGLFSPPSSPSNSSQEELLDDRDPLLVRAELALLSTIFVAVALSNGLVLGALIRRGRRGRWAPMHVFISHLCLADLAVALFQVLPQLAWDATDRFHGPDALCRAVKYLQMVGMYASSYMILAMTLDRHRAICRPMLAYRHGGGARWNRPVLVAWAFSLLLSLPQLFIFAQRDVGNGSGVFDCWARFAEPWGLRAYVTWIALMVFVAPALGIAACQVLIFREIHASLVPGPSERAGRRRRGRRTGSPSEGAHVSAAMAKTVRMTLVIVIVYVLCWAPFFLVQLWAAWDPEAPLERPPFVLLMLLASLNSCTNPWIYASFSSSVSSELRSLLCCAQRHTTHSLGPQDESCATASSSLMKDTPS

Rattus norvegicus [19] = assay: Urine volume collected after 10 mg/kg of drug administration into 3 rats.; assay type: functional; outline: as §2
Rattus norvegicus [20] = assay: Urine volume collected after 10 mg/kg of drug administration into 2 rats.; assay type: functional; outline: as §2
Rattus norvegicus [21] = assay: Urine volume collected after 3 mg/kg of drug administration into 2 rats.
Rattus norvegicus [22] = assay: Urine volume collected after 10 mg/kg of drug administration into 4 rats.; assay type: functional; outline: as §2

Row | IC50 (Vasopressin V2 receptor [1]) [nM] | Selectivity (Homo sapiens) | IC50 (Vasopressin V1a receptor [3]) [nM] | Selectivity [17] | Structure (SMILES) | also measured
1 | 0.5 | 860 |  |  | Cc1cccc(C(=O)Nc2ccc(C(=O)N3Cc4cccn4Cc4ccccc43)c(Cl)c2)c1C | Osmolality (Rattus norvegicus [2]): 557 mOsmol kg-1
2 |  | 6 | 25 |  | Cc1ccc(F)cc1C(=O)Nc1ccc(C(=O)N2Cc3cccn3Cc3ccccc32)cc1Cl | 
3 | 0.7 | 53 | 37 |  | O=C(Nc1ccc(C(=O)N2Cc3cccn3Cc3ccccc32)c(Cl)c1)c1ccc(F)cc1Cl | 
4 | 1.2 | 192 | 230 | 148 | Cc1ccc(F)cc1C(=O)Nc1ccc(C(=O)N2Cc3cccn3Cc3ccccc32)c(Cl)c1 [LIXIVAPTAN] | Osmolality (Rattus norvegicus [4]): 393 mOsmol kg-1; Osmolality (Rattus norvegicus [5]): 629 mOsmol kg-1; Osmolality (Rattus norvegicus [6]): 188 mOsmol kg-1; Osmolality (Rattus norvegicus [7]): 302 mOsmol kg-1; Osmolality (Rattus norvegicus [8]): 222 mOsmol kg-1; Osmolality (Rattus norvegicus [9]): 366 mOsmol kg-1; Urine volume (Rattus norvegicus [10]): 24 ml 4hr-1; Urine volume (Rattus norvegicus [11]): 14 ml 4hr-1; Urine volume (Rattus norvegicus [12]): 30 ml 4hr-1; Urine volume (Rattus norvegicus [13]): 38 ml 4hr-1; Urine volume (Rattus norvegicus [14]): 43 ml 4hr-1; Urine volume (Rattus norvegicus [15]): 37 ml 4hr-1; IC50 (Vasopressin V1a receptor [16]): 340 nM
5 |  |  |  | 2 | O=C(Nc1ccc(C(=O)N2Cc3cccn3Cc3ccccc32)cc1)c1ccccc1Cl | IC50 (Vasopressin V2 receptor [18]): 4.6 nM
6 |  |  |  | 3 | O=C(Nc1ccc(C(=O)N2Cc3cccn3Cc3ccccc32)cc1)c1ccccc1C(F)(F)F | IC50 (Vasopressin V2 receptor [18]): 10.2 nM
7 |  |  |  | 2 | COc1cc(Cl)ccc1C(=O)Nc1ccc(C(=O)N2Cc3cccn3Cc3ccccc32)cc1 | IC50 (Vasopressin V1a receptor [16]): 33 nM; IC50 (Vasopressin V2 receptor [18]): 16 nM
8 | 1.9 | 284 | 540 |  | Cc1c(F)cccc1C(=O)Nc1ccc(C(=O)N2Cc3cccn3Cc3ccccc32)c(Cl)c1 | Urine volume (Rattus norvegicus [19]): 17 ml 4hr-1; Osmolality (Rattus norvegicus [2]): 473 mOsmol kg-1
9 | 4.2 | 81 |  |  | Cc1ccc(C)c(C(=O)Nc2ccc(C(=O)N3Cc4cccn4Cc4ccccc43)c(Cl)c2)c1 | 
10 |  |  |  | 9 | Cc1ccccc1C(=O)Nc1ccc(C(=O)N2Cc3cccn3Cc3ccccc32)cc1 | IC50 (Vasopressin V2 receptor [18]): 4.1 nM
11 |  |  |  |  | Cc1ccccc1C(=O)Nc1ccc(C(=O)N2CCCC(N(C)C)c3ccccc32)cc1 (stereo unspecified) [MOZAVAPTAN] | Osmolality (Rattus norvegicus [6]): 352 mOsmol kg-1; Osmolality (Rattus norvegicus [8]): 850 mOsmol kg-1; Urine volume (Rattus norvegicus [20]): 23 ml 4hr-1; Urine volume (Rattus norvegicus [21]): 10 ml 4hr-1
12 |  | 2 | 6.3 |  | O=C(Nc1ccc(C(=O)N2Cc3cccn3Cc3ccccc32)cc1)c1ccc(F)cc1Cl | 
13 |  |  |  | 2 | COc1ccccc1C(=O)Nc1ccc(C(=O)N2Cc3cccn3Cc3ccccc32)cc1 | 
14 |  |  |  | 4 | Cc1cc(C(=O)N2Cc3cccn3Cc3ccccc32)ccc1NC(=O)c1ccc(Cl)cc1Cl | IC50 (Vasopressin V1a receptor [16]): 33 nM; IC50 (Vasopressin V2 receptor [18]): 8 nM
15 |  | 17 |  |  | COc1cc(C(=O)N2Cc3cccn3Cc3ccccc32)ccc1NC(=O)c1ccc(Cl)cc1Cl | 
16 | 3.2 | 5 | 15 | 7 | O=C(Nc1ccc(C(=O)N2Cc3cccn3Cc3ccccc32)cc1)c1ccc(Cl)cc1Cl | IC50 (Vasopressin V2 receptor [18]): 3.1 nM
17 | 2 | 320 | 640 | 5 | O=C(Nc1ccc(C(=O)N2Cc3cccn3Cc3ccccc32)c(Cl)c1)c1ccc(Cl)cc1Cl | Urine volume (Rattus norvegicus [22]): 14 ml 4hr-1; Osmolality (Rattus norvegicus [2]): 507 mOsmol kg-1
18 | 1.5 |  | 20 |  | Cc1ccc(F)cc1C(=O)Nc1ccc(C(=O)N2Cc3cccn3Cc3ccccc32)cc1 | 
19 | 2.1 | 80 | 120 |  | Cc1ccc(F)cc1C(=O)Nc1ccc(C(=O)N2Cc3cccn3Cc3ccccc32)c(C)c1 | 
20 | 2 | 8 |  |  | COc1cc(NC(=O)c2cc(F)ccc2C)ccc1C(=O)N1Cc2cccn2Cc2ccccc21 | 
21 | 1 | 59 | 59 | 12 | Cc1ccccc1C(=O)Nc1ccc(C(=O)N2Cc3cccn3Cc3ccccc32)c(Cl)c1 | 
22 |  |  |  | 6 | Cc1cccc(C(=O)Nc2ccc(C(=O)N3Cc4cccn4Cc4ccccc43)cc2)c1C | 
23 | 8.3 | 530 | 4400 |  | O=C(Nc1ccc(C(=O)N2Cc3cccn3Cc3ccccc32)c(Cl)c1)c1cccc(C(F)(F)F)c1F | Osmolality (Rattus norvegicus [6]): 635 mOsmol kg-1; Urine volume (Rattus norvegicus [20]): 10 ml 4hr-1
24 |  |  |  | 7 | Cc1c(F)cccc1C(=O)Nc1ccc(C(=O)N2Cc3cccn3Cc3ccccc32)cc1 | 
